Rpn11 inh: Rpn11 (PSMD14) deubiquitinase inhibitors, primary screen, biochemical, fluorescence polarization, uHTS. 26S proteasome non-ATPase regulatory subunit 14 (Homo sapiens), O00487. human 26S proteasome, Ub4-pepOG fluorescence polarization; 20S core pre-blocked with epoxomicin. inhibition, % at 20 µM. 0.59% of 360,000 active;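 active = inhibition at 20 µM, scaled to each plate's controls, above about 33%, limit read from the data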
Target sequence (O00487 whole entry, looked up): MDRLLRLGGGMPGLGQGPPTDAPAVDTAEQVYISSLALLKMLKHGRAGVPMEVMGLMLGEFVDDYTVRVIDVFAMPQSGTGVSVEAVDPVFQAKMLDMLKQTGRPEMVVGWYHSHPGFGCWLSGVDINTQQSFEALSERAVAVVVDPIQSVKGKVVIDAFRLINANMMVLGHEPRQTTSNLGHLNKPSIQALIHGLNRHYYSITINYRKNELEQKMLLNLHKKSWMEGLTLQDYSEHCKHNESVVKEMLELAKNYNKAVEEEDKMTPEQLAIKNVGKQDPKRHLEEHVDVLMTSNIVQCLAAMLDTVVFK
HNF4A DNA FP: change in binding of human HNF4A to DNA, primary screen, biochemical, fluorescence polarization, FITC-DNA; 1 h; Hepatocyte nuclear factor 4-alpha (Homo sapiens), P41235; 0.3% of 360,000 active; AID 1224865, 2016; activity change, % at 10 µM; in the data active = activity change above about 30%, passing the limit was not always enough
ATG4B inhibitor: ATG4B protease inhibitors, primary screen, biochemical, fluorescence, uHTS; ATG4B cleavage of LC3-PLA2, NBD-HPC fluorescence, 1 h; AID 504462, 2011; inhibition, % at 8.33 µM; 0.51% of 340,000 active
CSN deneddyl inh: inhibitors of CSN-mediated cullin deneddylation, primary screen, biochemical, fluorescence polarization, uHTS; AID 651999, 2013; Purified CSN, SCF-Nedd8-OG deneddylation; COP9 signalosome complex subunit 5 (Homo sapiens), Q92905; inhibition, % at 12.5 µM; 0.38% of 360,000 active;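 active = pattern-corrected inhibition above about 35%, with an unprinted fluorescence ratio check between 0.5 and 1.5, limit read from the data, passing the limit was not always enough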;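 also: 0% = enzyme with substrate and 100% = substrate without enzyme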
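Assay system: Purified human Csn5 enzyme expressed in HEK293T cells | Amount: Enzyme 0.24 nM | Measured by: Fluorescence polarization readout | Medium: Tris/NaCl/DTT buffer, pH 7.5 | Compound dosing: One concentration, 12.5 µM, 0.25% DMSO | Times: 90 min incubation of compound, enzyme and substrate at room temperature | Control set: no-enzyme wells high, enzyme-with-substrate wells low | Read-out: % inhibition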
SENP1 inh: human SENP1 catalytic domain inhibitors, primary screen, biochemical, FRET, uHTS; 0.21% of 360,000 active; Sentrin-specific protease 1 (Homo sapiens), Q9P0U3; recombinant SENP1 catalytic domain, CyPet-SUMO1-YPet FRET cleavage; AID 624204, 2012; inhibition, % at 10 µM;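 active = inhibition at least 30% at 10 µM, raw YFP signal under a set limit, fluorescence ratio 0.5 to 1.5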;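 also: 0% = enzyme with DMSO and 100% = no enzyme wells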
Target sequence (Q9P0U3 419-644 limits assumed): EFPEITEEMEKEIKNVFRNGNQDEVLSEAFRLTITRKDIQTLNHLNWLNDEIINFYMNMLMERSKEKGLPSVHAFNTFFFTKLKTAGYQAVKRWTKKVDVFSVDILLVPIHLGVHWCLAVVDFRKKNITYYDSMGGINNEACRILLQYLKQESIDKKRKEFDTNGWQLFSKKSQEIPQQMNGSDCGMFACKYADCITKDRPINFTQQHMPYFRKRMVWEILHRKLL
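Controls: no-enzyme wells low, DMSO-plus-enzyme wells high control. Test system: human recombinant His6-tagged SENP1 catalytic domain enzyme. Reagent: SFCypet-SUMO1-SFYpet FRET protein substrate, 25 nM final. Doses: one dose per compound, 10 µM, 0.5% DMSO. Detection: FRET, CFP and YFP emission. Timing: 50 min reaction at room temperature.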
TPT1 inh: Candida albicans TPT1 enzyme inhibitors, primary screen, biochemical, fluorescence polarization; tRNA 2'-phosphotransferase TPT1 (Candida albicans SC5314); recombinant caTPT1, FP RNA substrate dephosphorylation; inhibition, % at 5 µM; 0.81% of 300,000 active;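 active = inhibition above the mean of all tested compounds plus 3 SD, set per screening campaign, cut at about 24% in these data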;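 also: plate controls were DMSO alone for no effect and ferristatin control at 100 nM for full effect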
Rpn11 confirm: Rpn11 (PSMD14) deubiquitinase inhibitors, confirmation, biochemical, fluorescence polarization, single concentration; purified human 26S proteasome, Ub4-pepOG fluorescence polarization; proteasome pretreated with epoxomicin; 29% of 1,900 active; AID 602318, 2012; shares compounds with Rpn11 inh; inhibition, % at 20 µM
MMP-2 counter-1: MMP-2 enzyme inhibition, confirmation, counter-screen for RPN11 inhibitor project, biochemical, fluorescence, single concentration; inhibition, % at 20 µM; 4% of 1,900 active; recombinant MMP-2, FRET peptide cleavage fluorescence; shares compounds with Rpn11 inh; AID 602330, 2012;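 also: human MMP-2 activated beforehand with APMA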
Thrombin FP: bovine thrombin protease inhibition, confirmation, counter-screen for Rpn11 inhibitor project, biochemical, fluorescence polarization, single concentration. inhibition, % at 20 µM. shares compounds with Rpn11 inh. 13% of 1,900 active. bovine thrombin cleavage of Ub4-pepOG;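 active = mean inhibition at least 40% at 20 µM, or signal 3 deviations below plate average, so some actives read negative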;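 also: plate controls were thrombin with DMSO for no effect and buffer wells lacking thrombin for full effect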
CSN deneddyl val: Csn5 deneddylation inhibitors, confirmation, biochemical, fluorescence polarization, single concentration, SCF-Nedd8OG substrate; shares compounds with CSN deneddyl inh; Csn5 deneddylation of SCF-Nedd8OG, 90 min; inhibition, % at 16.6 µM; 62% of 540 active; AID 720654, 2013; in the data active = inhibition above about 50%;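 also: 0% = DMSO with enzyme and 100% = no enzyme wells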
MMP-2 counter-2: MMP-2 protease inhibition counter-screen, confirmation, counter-screen for CSN deneddylation inhibitor project, biochemical, fluorescence, single concentration; shares compounds with CSN deneddyl inh; recombinant MMP-2, FRET substrate fluorescence, 60 min; inhibition, % at 16.6 µM; 33% of 540 active;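 active = corrected plate-normalized z-score of 5 or more, or -5 or less, or inhibition of 15% or more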;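 also: plate controls were DMSO wells with enzyme for no effect and buffer wells lacking MMP-2 for full effect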
Thrombin cntr: blocks bovine thrombin in a CSN deneddylation counter-screen; 49% of 540 active; shares compounds with CSN deneddyl inh; inhibition, % at 16.6 µM; AID 720656; bovine thrombin cleavage of Ub4-pepOG, fluorescence polarization;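 active = inhibition at or above a set limit, with a fluorescence interference ratio between 0.5 and a set maximum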
HNF4A confirm: change in HNF4A binding to DNA, retest, confirmation, biochemical, fluorescence polarization, FITC-DNA; shares compounds with HNF4A DNA FP; 1 h; activity change, % at 12.5 µM; 99% of 210 active; call rule not given here
Starred values were filed as active, the others as inactive; x = not tested or not shown; ! = a repeat was not active. This is a sample that favours compounds with a hit; in the whole collection about 2% have one here. Rule as the data show it, unless noted: active = inhibition above about 40%; inactive = the rest.

SMILES	Rpn11 inh	HNF4A DNA FP	ATG4B inhibitor	CSN deneddyl inh	SENP1 inh	TPT1 inh	Rpn11 confirm	MMP-2 counter-1	Thrombin FP	CSN deneddyl val	MMP-2 counter-2	Thrombin cntr	others
COc1ccccc1-n1cnc2c(c1=O)c1nc3ccccc3nc1n2-c1ccc(C)cc1	90*	15	23	47*	-7	3	8	-92	-21	99*	5	3
O=C1/C(=C/c2ccco2)CCc2ccccc21	7	5	21	4	-35	6	x	x	x	x	x	x
CCOC(=O)N1CCN(C(C(=O)NC2CCCC2)c2ccco2)CC1 (stereo not given)	x	0	x	-1	2	x	x	x	x	x	x	x
COc1ccc(N/C=C/C(=O)c2ccc(C)cc2)c([N+](=O)[O-])c1	-6	-7	-10	14	13	-36	x	x	x	x	x	x
N#CCC(=O)Nc1ccc(C(=O)OCC(=O)NC(=O)NCc2ccco2)cc1	45*	34*	-9	36*	-21	x	28	41*	28	x	x	x	HNF4A confirm=40*
CCN(CC)S(=O)(=O)c1ccc(Cl)c(C(=O)NNC(=O)c2csc(N3CCOCC3)n2)c1	-2	-2	-29	-1	0	x	x	x	x	x	x	x
CCOc1cc2c(C#N)c(N3CCCC3)nc(N)c2c(N)n1	9	5	-6	1	-14	5	x	x	x	x	x	x
Cc1nc(SCc2nc3cc(Cl)c(F)cc3[nH]2)c2oc3ccccc3c2n1	75*	6	7	36*	-32	x	64*	-7	36	86*	-4	14
COC(=O)c1c(NC(=O)COC(=O)c2ccc(NC(=O)CC#N)cc2)sc2c1CCCCC2	96*	-4	-13	57*	-45	17	106*	19	33	42	7	13
Fc1ccc(C2CC(c3ccco3)=NN2c2ccccc2)cc1 (stereo not given)	8	-1	0	2	-78	3	x	x	x	x	x	x
CSc1nsc(/C=C/Nc2ccc(F)cc2)c1C#N	64*	51*	-1	16	-25	24	28	-37	16	x	x	x	HNF4A confirm=46*
O=C(N/N=C/c1ccccn1)c1cc(-c2ccc3ccccc3c2)n[nH]1	137*	0	-23	41*	-24	0	85*	-7	58*	x	20*	17*
O=C(O)c1ccc2nc(-c3ccco3)c(-c3ccco3)nc2c1	-28	-59	-1	61	-28	x	x	x	x	x	x	x
CC(NC(=O)C1CCCN(C(=O)c2ccc(Cl)cc2)C1)c1cccc(C(F)(F)F)c1 (stereo not given)	-5	-1	5	1	0	x	x	x	x	x	x	x
CCN1CCN(Cc2ccc(NC(=O)c3cc(NC(=O)c4cncc(-c5ccc(C#N)cc5)c4)cc(OC)c3)cc2C(F)(F)F)CC1	64*	45*!	7	138*!	-1	0	56*	-44	60*	-74	17*	5
O=C1NC(=Nc2ccc3ccccc3c2)S/C1=C/c1ccco1	40*	11	7	67*	-2	19	25	-21	16	85*	4	18*
CCOC(=O)c1sc2nc(C)cc(C)c2c1N	4	2	-1	5	-27	3	x	x	x	x	x	x
O=c1c(/C=N/Nc2ccccc2)c(Sc2nnnn2-c2ccccc2)nc2ccccn12	x	-7	0	45	-22	x	x	x	x	x	x	x
O=C(N/N=C/c1ccc(N2CCCCC2)o1)c1ccccc1	4	1	12	-15	-2	4	x	x	x	x	x	x
O=C(CCCN1C(=O)/C(=C/c2ccco2)SC1=S)Nc1cccc(C(=O)O)c1	37*	-41	-1	45*	4	12	-3	45*	0	80*	25*	1
CC(=O)c1c(N2CCN(CCO)CC2)nc(=S)n(-c2ccccc2)c1C	5	3	3	6	-52	-9	x	x	x	x	x	x
CC1(C)Cc2c(sc(NC(=O)COc3cccc4ccccc34)c2C#N)C(C)(C)N1	54*	214*	-6	101*	-6	3	33	-112	1	-28	-9	-6
CN1C=CC(=CC=C2C=CC(=O)C=C2)C=C1	82*	54*	0	34	-2	12	43*	-13	31	x	x	x	HNF4A confirm=48*
OCC[C@H]1C[C@@H](O)[C@H](O)[C@@]2(Cc3ccccc3CO2)O1	-6	1	-5	0	-2	0	x	x	x	x	x	x
O=C(N/N=C/c1ccncc1)c1cccc(S(=O)(=O)Nc2ccc(Cl)cc2)c1	106*	-26	16	72*	3	-1	139*	46*	12	x	35*	-6
